This passage reports Activity results from ChEMBL document CHEMBL1152401, “Synthesis of novel macrolide derivatives with imidazo[4,5-b]pyridinyl sulfur contained alkyl side chains and their antibacterial activity” (Bioorg Med Chem Lett, 2009).

Each structure is given as a SMILES string. Calls of active or inactive are those of the source. The calls are words filed in the database; no cut-off is given here.

Type in all cases: functional, organism-based
Test [1] deals with Streptococcus pneumoniae. As to the kind of experiment: Antimicrobial activity against erythromycin-susceptible Streptococcus pneumoniae 07H252 by broth microdilution method. In a few lines: (§1)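 MIC by broth microdilution following NCCLS recommendations. Strains used as erythromycin-susceptible clinical or reference isolates: S. pneumoniae ATCC 49619 and 07H252, S. pyogenes 07U084 and 07U086. Resistant comparison strains came from MOHNARIN, China. Value reported as minimum inhibitory concentration.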

Test [2] concerns Streptococcus pyogenes. Briefly: Antimicrobial activity against erythromycin-susceptible Streptococcus pyogenes 07U086 by broth microdilution method. In a few lines:
as §1
On the technique in general: In broth dilution the organism is exposed to a series of concentrations in liquid medium.

Test [3] concerns Streptococcus pneumoniae. Briefly: Antimicrobial activity against erythromycin-susceptible Streptococcus pneumoniae ATCC 49619 by broth microdilution method. The essentials:
as §1

The subject of test [4] is Streptococcus pneumoniae. As to the kind of experiment: Antimicrobial activity against erythromycin-resistant Streptococcus pneumoniae 05Z006 by broth microdilution method. The essentials: (§2)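 MIC by broth microdilution as recommended by NCCLS. Strains are constitutively erythromycin-resistant clinical isolates supplied by the Ministry of Health National Antimicrobial Resistance Investigation Net (MOHNARIN, China).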

Test [5] deals with Streptococcus pyogenes. Briefly: Antimicrobial activity against erythromycin-susceptible Streptococcus pyogenes 07U084 by broth microdilution method. The essentials:
as §1

Test [6] concerns Streptococcus pyogenes. Briefly: Antimicrobial activity against erythromycin-resistant Streptococcus pyogenes 07Z016 by broth microdilution method. The essentials:
as §2

Test [7] concerns Streptococcus pyogenes. As to the kind of experiment: Antimicrobial activity against erythromycin-resistant Streptococcus pyogenes 07Z011 by broth microdilution method. In a few lines:
as §2

For test [8], the system named is Streptococcus pneumoniae. Briefly: Antimicrobial activity against erythromycin-resistant Streptococcus pneumoniae 07Z001 by broth microdilution method. In a few lines: as §2
Test [9] concerns Streptococcus pyogenes. As to the kind of experiment: Antimicrobial activity against erythromycin-resistant Streptococcus pyogenes 07Z014 by broth microdilution method. In a few lines: as §2

Turning to `CC[C@H]1OC(=O)[C@H](C)[C@@H](OC(=O)Cc2ccc3c(c2)OCO3)[C@H](C)[C@@H](O[C@@H]2O[C@H](C)C[C@H](N(C)C)[C@H]2O)[C@@](C)(OC)C[C@@H](C)C(=O)[C@H](C)[C@H]2N(CCCSc3nc4ccc(OC)nc4[nH]3)C(=O)O[C@]12C`, the result with Streptococcus pneumoniae [1], in the test with Streptococcus pyogenes [2], in the test on Streptococcus pneumoniae [3], in the test with Streptococcus pneumoniae [4], in the test on Streptococcus pyogenes [5] and in the test with Streptococcus pyogenes [6] was Active. Also, the result with Streptococcus pyogenes [7], in the test with Streptococcus pneumoniae [8] and in the test on Streptococcus pyogenes [9] was Active.
With `CC[C@H]1OC(=O)[C@H](C)[C@@H](OC(=O)Cc2ccc3c(c2)OCO3)[C@H](C)[C@@H](O[C@@H]2O[C@H](C)C[C@H](N(C)C)[C@H]2O)[C@@](C)(OC)C[C@@H](C)C(=O)[C@H](C)[C@H]2N(CCCCSc3nc4ccc(OC)nc4[nH]3)C(=O)O[C@]12C`, the outcome with Streptococcus pneumoniae [1], in the test with Streptococcus pyogenes [2], in the test with Streptococcus pneumoniae [3], in the test on Streptococcus pneumoniae [4], with Streptococcus pyogenes [5] and in the test on Streptococcus pyogenes [6] was Active. Moreover, the outcome with Streptococcus pyogenes [7], in the test with Streptococcus pneumoniae [8] and in the test with Streptococcus pyogenes [9] was Active.
For `CC[C@H]1OC(=O)[C@H](C)C(=O)[C@H](C)[C@@H](O[C@@H]2O[C@H](C)C[C@H](N(C)C)[C@H]2O)[C@](C)(OC)C[C@@H](C)C(=O)[C@H](C)[C@H]2N(CCCCn3cnc(-c4cccnc4)c3)C(=O)O[C@]12C`, the result with Streptococcus pneumoniae [1], in the test on Streptococcus pyogenes [2], in the test on Streptococcus pneumoniae [3], in the test with Streptococcus pneumoniae [4], with Streptococcus pyogenes [5] and in the test with Streptococcus pyogenes [6] was Active. For the same molecule, the result in the test with Streptococcus pyogenes [7], in the test on Streptococcus pneumoniae [8] and in the test on Streptococcus pyogenes [9] was Active.
Take `CC[C@H]1OC(=O)[C@H](C)[C@@H](OC(=O)Cc2cccnc2)[C@H](C)[C@@H](O[C@@H]2O[C@H](C)C[C@H](N(C)C)[C@H]2O)[C@@](C)(OC)C[C@@H](C)C(=O)[C@H](C)[C@H]2N(CCCSc3nc4ccc(OC)nc4[nH]3)C(=O)O[C@]12C`: the result in the test on Streptococcus pneumoniae [1], in the test on Streptococcus pyogenes [2], with Streptococcus pneumoniae [3], in the test with Streptococcus pneumoniae [4], in the test on Streptococcus pyogenes [5] and with Streptococcus pyogenes [6] was Active. Besides, the result with Streptococcus pyogenes [7], in the test on Streptococcus pneumoniae [8] and in the test on Streptococcus pyogenes [9] was Active.
Turning to `CC[C@H]1OC(=O)[C@H](C)[C@@H](O[C@H]2C[C@@](C)(OC)[C@@H](O)[C@H](C)O2)[C@H](C)[C@@H](O[C@@H]2O[C@H](C)C[C@H](N(C)C)[C@H]2O)[C@](C)(OC)C[C@@H](C)C(=O)[C@H](C)[C@@H](O)[C@]1(C)O`, the outcome in the test with Streptococcus pneumoniae [1], in the test on Streptococcus pyogenes [2], in the test with Streptococcus pneumoniae [3] and in the test on Streptococcus pyogenes [5] was Active. Moreover, the result with Streptococcus pneumoniae [4], with Streptococcus pyogenes [6], in the test with Streptococcus pyogenes [7], with Streptococcus pneumoniae [8] and in the test on Streptococcus pyogenes [9] was inactive.
Turning to `CC[C@H]1OC(=O)[C@H](C)[C@@H](OC(=O)Cc2cccnc2)[C@H](C)[C@@H](O[C@@H]2O[C@H](C)C[C@H](N(C)C)[C@H]2O)[C@@](C)(OC)C[C@@H](C)C(=O)[C@H](C)[C@H]2N(CCCCSc3nc4ccc(OC)nc4[nH]3)C(=O)O[C@]12C`, the outcome with Streptococcus pneumoniae [1], in the test on Streptococcus pyogenes [2], in the test with Streptococcus pneumoniae [3], in the test with Streptococcus pneumoniae [4], in the test on Streptococcus pyogenes [5] and in the test with Streptococcus pyogenes [6] was Active. The result in the test with Streptococcus pyogenes [7], in the test on Streptococcus pneumoniae [8] and in the test on Streptococcus pyogenes [9] was Active.
As for `CC[C@H]1OC(=O)[C@H](C)[C@@H](O[C@H]2C[C@@](C)(OC)[C@@H](O)[C@H](C)O2)[C@H](C)[C@@H](O[C@@H]2O[C@H](C)C[C@H](N(C)C)[C@H]2O)[C@](C)(O)C[C@@H](C)CN(C)[C@H](C)[C@@H](O)[C@]1(C)O`, the result with Streptococcus pneumoniae [1], with Streptococcus pyogenes [2], in the test on Streptococcus pneumoniae [3] and in the test on Streptococcus pyogenes [5] was Active. The outcome with Streptococcus pneumoniae [4], in the test with Streptococcus pyogenes [6], with Streptococcus pyogenes [7], with Streptococcus pneumoniae [8] and in the test with Streptococcus pyogenes [9] was inactive.
As to `CC[C@H]1OC(=O)[C@H](C)C(=O)[C@H](C)[C@@H](O[C@@H]2O[C@H](C)C[C@H](N(C)C)[C@H]2O)[C@@](C)(OC)C[C@@H](C)C(=O)[C@H](C)[C@H]2N(CCCSc3nc4ccc(OC)nc4[nH]3)C(=O)O[C@]12C`, the outcome with Streptococcus pneumoniae [1], in the test on Streptococcus pyogenes [2], with Streptococcus pneumoniae [3], in the test with Streptococcus pneumoniae [4], in the test with Streptococcus pyogenes [5] and with Streptococcus pyogenes [6] was Active. The outcome in the test on Streptococcus pyogenes [7], with Streptococcus pneumoniae [8] and in the test with Streptococcus pyogenes [9] was Active.
